Active and inactive are the calls of the source. The rule behind the calls is not given here. Residues, ends and D or L forms follow the SMILES beside them. *: point of attachment. Cbz = O=C(OCc1ccccc1)*
Key:
[1] = molecular target: Acidic phospholipase A2 2 (Naja naja) (UniProt P15445); assay: Inhibition of Naja naja venom sPLA2 at 10 uM
Method in brief: (§1)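 Radiometric sPLA2 assay on [3H]oleate-labeled, autoclaved E. coli CECT 101 membranes. Enzyme in 100 mM Tris-HCl/1 mM CaCl2, pH 7.5, preincubated 5 min at 37 °C with compound (10 µM) or vehicle. Then 15 min with labeled membranes, stopped with ice-cold BSA (0.07% w/v final). Supernatant radioactivity counted after centrifugation; % inhibition, mean ± SEM, n = 6.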

[2] = molecular target: T1, Phospholipase A2 (Apis mellifera) (UniProt P00630); assay: Inhibition of bee venom sPLA2 at 10 uM; method in brief: as §1
T1 sequence (whole entry): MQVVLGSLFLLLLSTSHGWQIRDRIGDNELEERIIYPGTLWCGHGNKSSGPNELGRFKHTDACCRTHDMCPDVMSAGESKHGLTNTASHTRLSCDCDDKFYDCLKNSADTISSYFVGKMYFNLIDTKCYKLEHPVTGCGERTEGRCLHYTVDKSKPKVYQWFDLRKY

[3] = molecular target: Phospholipase A2, major isoenzyme (Sus scrofa) (UniProt P00592); assay: Inhibition of pig sPLA2 at 10 uM
Chain of Phospholipase A2, major isoenzyme (Sus scrofa) (P00592 23-146 limits assumed): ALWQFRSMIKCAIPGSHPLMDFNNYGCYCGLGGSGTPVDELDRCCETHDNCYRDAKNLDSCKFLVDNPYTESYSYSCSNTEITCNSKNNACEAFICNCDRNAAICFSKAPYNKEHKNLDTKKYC
Method in brief: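 sPLA2 (human recombinant synovial group IIA; porcine pancreatic group IB) in 100 mM Tris-HCl/1 mM CaCl2, pH 7.5, preincubated 5 min at 37 °C with compound (10 µM) or vehicle. 15 min incubation with [3H]oleate-labelled autoclaved E. coli membranes as substrate. Stopped with ice-cold BSA (0.07% final), centrifuged, supernatant radioactivity counted. Mean ± SEM, n = 6.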

RAW264.7 [4] = assay: Inhibition of PGE2 production in LPS-stimulated mouse RAW264.7 cells at 1 uM after 18 hrs; format: functional
Method in brief: (§2)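 RAW 264.7 macrophages (1.5 × 10^6 cells/mL) co-incubated with E. coli 0111:B4 LPS (1 µg/mL) and compound or vehicle at 37 °C (induction phase). PGE2 in supernatants measured by radioimmunoassay; MTT reduction checked cytotoxicity. Mean ± SEM, n = 6; IC50 from at least four concentrations.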

RAW264.7 [5] = assay: Inhibition of COX2 expression in LPS-stimulated mouse RAW264.7 cells after 2 hrs by Western blot analysis; format: functional, cell-based
Mus musculus [6] = species: Mus musculus; assay: Decrease of mPGES1 expression in zymosan-stimulated Swiss mouse air pouch model after 24 hrs; format: functional, organism-based
Method in brief: (§3)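 Female Swiss mice (25-30 g) air pouch; six days after initial air injection, 1 mL of 1% (w/v) zymosan in saline injected into pouch, compound given intrapouch at the same time. Exudate collected after 24 h; cell pellets analysed by Western blot for COX-2, mPGES-1 and β-actin. Densitometry expressed as percentage of zymosan control band intensity.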

Mus musculus [7] = species: Mus musculus; assay: Inhibition of COX2 expression in zymosan-stimulated Swiss mouse air pouch model after 24 hrs; format: functional, organism-based; method in brief: as §3
RAW264.7 [8] = assay: Inhibition of PGE2 production in LPS-stimulated mouse RAW264.7 cells at 1 uM after 2 hrs; format: functional
Method in brief: (§4)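 Post-induction phase: RAW264.7 cells that had already expressed COX-2 and mPGES-1 after LPS stimulation were given compound for 2 h in fresh medium supplemented with arachidonic acid. PGE2 in supernatants was quantified by radioimmunoassay. Mean ± SEM, n = 6.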

RAW264.7 [9] = assay: Inhibition of mPGES1 expression in LPS-stimulated mouse RAW264.7 cells after 2 hrs by Western blot analysis; format: functional, cell-based
RAW264.7 [10] = assay: Inhibition of NF-kappaB DNA binding in LPS-stimulated mouse RAW264.7 cells; format: cell-based
Method in brief: (§5)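 EMSA: RAW 264.7 cells (1.5 × 10^6/well) preincubated 30 min with compound, then LPS (1 µg/mL) for 1 h. Nuclear extracts (6 µg) incubated on ice for 15 min with 32P-end-labelled consensus NF-κB oligonucleotide and poly(dI-dC), pH 8.0. Complexes resolved on native 6% PAGE and detected by autoradiography. Two independent experiments.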

RAW264.7 [11] = assay: Inhibition of NF-kappaB DNA binding in LPS-stimulated mouse RAW264.7 cells at 1 uM; format: cell-based; method in brief: as §5
RAW264.7 [12] = assay: Inhibition of PGE2 production in LPS-stimulated mouse RAW264.7 cells at 10 uM after 2 hrs; format: functional; method in brief: as §4
THP-1 = assay: Inhibition of COX2 expression in LPS-stimulated human THP1 cells at 1 uM by Western blot analysis; format: functional, cell-based
Method in brief: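 THP-1 human monocytic cells (1 × 10^6 cells/mL, RPMI with 10% FBS) incubated 18 h with LPS (1 µg/mL) plus compound. Lysates taken, total fraction (30 µg protein) run on SDS-15% PAGE, then blotted with polyclonal anti-COX-2 (1/200), peroxidase secondary and chemiluminescence detection.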

RAW264.7 [13] = assay: Inhibition of PGE2 production in LPS-stimulated mouse RAW264.7 cells after 18 hrs; format: functional, cell-based; details: RAW264.7, 18 h; method in brief: as §2
RAW264.7 [14] = assay: Inhibition of PGE2 production in LPS-stimulated mouse RAW264.7 cells at 10 uM after 18 hrs; format: functional; method in brief: as §2
RAW264.7 [15] = assay: Inhibition of NF-kappaB DNA binding in LPS-stimulated mouse RAW264.7 cells at 10 uM; format: cell-based; method in brief: as §5

Chain of Acidic phospholipase A2 2 (Naja naja) (P15445 whole entry): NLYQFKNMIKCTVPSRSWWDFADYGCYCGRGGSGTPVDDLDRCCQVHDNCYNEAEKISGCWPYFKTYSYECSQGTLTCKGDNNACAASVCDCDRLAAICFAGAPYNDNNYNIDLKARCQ

| SMILES | inhibition [1] [%] | inhibition [2] [%] | inhibition [3] [%] | further results |
| --- | --- | --- | --- | --- |
| O=C1OC(O)C(c2cccc3ccccc23)=C1Br (stereo not drawn) | 8.6 | 0 | 13.7 | – |
| O=C1OC(O)C(c2ccc(-c3ccccc3)cc2)=C1Br (stereo not drawn) | 7.5 | 14.4 | 26 | – |
| CCCCc1ccc(C2=C(Br)C(=O)OC2O)cc1 (stereo not drawn) | 26 | 32.9 | 35.1 | – |
| O=C1OC(O)C(c2csc3ccccc23)=C1Br (stereo not drawn) | 15.4 | 9.8 | 33.5 | – |
| O=C1OC(O)C(c2cccc3c2Sc2ccccc2S3)=C1Br (stereo not drawn) | 1.5 | 0 | 0 | – |
| O=C1OC(O)C(c2ccc3ccccc3c2)=C1Br (stereo not drawn) | 9.2 | 14.7 | 27.7 | – |
| O=C1OC(O)C(c2cccc3c2oc2ccccc23)=C1Br (stereo not drawn) | 0 | 20.4 | 38.6 | – |
| C[C@@H]1C[C@H]2[C@@H]3CCC4=CC(=O)C=C[C@]4(C)[C@@]3(F)[C@@H](O)C[C@]2(C)[C@@]1(O)C(=O)CO [DEXAMETHASONE] | – | – | – | Activity (RAW264.7 [4]): 3.4 ng/mL; Activity (RAW264.7 [5]): Active; Activity (Mus musculus [6]): Active; Activity (Mus musculus [7]): Active; Activity (RAW264.7 [8]): 0.21 ng/mL; Activity (RAW264.7 [9]): Active |
| CCc1c(CC(N)=O)c2cc(OCCCP(=O)(O)O)ccc2n1Cc1ccccc1 | 2.7 | 0 | 6.8 | Activity (RAW264.7 [10]): inactive |
| CC(=O)O[C@@H]1O[C@@H](C2=CC(=O)OC2O)C[C@@H]2[C@@H]1CC[C@H]1[C@@]2(C)CC[C@H]2C(C)(C)CCC[C@]12C (stereo partly drawn) [PETROSASPONGIOLIDE M] | 5.4 | 60.8 | 11.4 | Activity (RAW264.7 [11]): Active; Activity (RAW264.7 [4]): 7.3 ng/mL; Activity (RAW264.7 [8]): 0.22 ng/mL |
| O=C1OC(O)C(c2ccc3ccccc3c2)=C1c1ccc2ccccc2c1 (stereo not drawn) | 9.1 | 25.2 | 22.5 | – |
| O=C1OC(O)C(c2cc3ccccc3s2)=C1Br (stereo not drawn) | 3.4 | 0 | 18.7 | Activity (RAW264.7 [12]): 0.22 ng/mL; Activity (THP-1): inactive; Activity (RAW264.7 [4]): 10.7 ng/mL; IC50 (RAW264.7 [13]): 1.8 µM; Activity (RAW264.7 [5]): inactive; Activity (RAW264.7 [10]): Dose-dependent effect; Activity (Mus musculus [6]): Active; Activity (RAW264.7 [8]): 0.23 ng/mL; Activity (RAW264.7 [14]): 6.7 ng/mL; Activity (RAW264.7 [9]): Dose-dependent effect |
| O=C1OC(O)C(c2ccc(Oc3ccccc3)cc2)=C1Br (stereo not drawn) | 1 | 2.1 | 7.8 | – |
| CC(C)C[C@@H](C=O)NC(=O)[C@H](CC(C)C)NC(=O)[C@H](CC(C)C)NC(=O)OCc1ccccc1 (Cbz-Leu-Leu-Leu-aldehyde) | – | – | – | Activity (RAW264.7 [15]): Active |
| CS(=O)(=O)Nc1ccc([N+](=O)[O-])cc1OC1CCCCC1 [NS-398] | – | – | – | Activity (RAW264.7 [12]): 0.07 ng/mL |
